Experimental data as given in ChEMBL document CHEMBL5705885, “CYT387, a selective JAK1/JAK2 inhibitor: in vitro assessment of kinase selectivity and preclinical studies using cell lines and primary cells from polycythemia vera patients” (Leukemia, 2009).
pIC50: −log10 of the molar value.

Assays:
[1] = target: Tyrosine-protein kinase receptor TYRO3 (Homo sapiens) (UniProt Q06418); conditions: dose 100.0 nM
[2] = target: Serine/threonine-protein kinase PAK 6 (Homo sapiens, UniProt Q9NQU5); assay: Inhibition of PAK6 (unknown origin)
[3] = target: Proto-oncogene tyrosine-protein kinase ROS (Homo sapiens, UniProt P08922); conditions: dose 100.0 nM
[4] = target: Tyrosine-protein kinase Yes (Homo sapiens, UniProt P07947); assay: Inhibition of YES1 (unknown origin)
[5] = target: T1, Mitogen-activated protein kinase 1 (Homo sapiens, UniProt P28482); conditions: dose 100.0 nM
T1 sequence (P28482 whole entry): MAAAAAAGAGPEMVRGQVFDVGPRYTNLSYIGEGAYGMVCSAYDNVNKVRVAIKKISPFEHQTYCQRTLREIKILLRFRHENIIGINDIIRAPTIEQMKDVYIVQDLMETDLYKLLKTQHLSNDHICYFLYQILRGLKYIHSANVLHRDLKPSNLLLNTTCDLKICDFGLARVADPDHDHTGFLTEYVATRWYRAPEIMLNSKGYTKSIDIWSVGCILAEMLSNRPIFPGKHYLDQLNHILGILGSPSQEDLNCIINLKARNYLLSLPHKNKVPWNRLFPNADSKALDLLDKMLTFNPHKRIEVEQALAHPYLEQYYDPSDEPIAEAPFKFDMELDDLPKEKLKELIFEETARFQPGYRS

[6] = target: Mitogen-activated protein kinase 9 (Homo sapiens) (UniProt P45984); conditions: dose 100.0 nM
[7] = target: Serine/threonine-protein kinase D2 (Homo sapiens, UniProt Q9BZL6); assay: Inhibition of PRKD2 (unknown origin)
Sequence of Serine/threonine-protein kinase D2 (Q9BZL6 whole entry): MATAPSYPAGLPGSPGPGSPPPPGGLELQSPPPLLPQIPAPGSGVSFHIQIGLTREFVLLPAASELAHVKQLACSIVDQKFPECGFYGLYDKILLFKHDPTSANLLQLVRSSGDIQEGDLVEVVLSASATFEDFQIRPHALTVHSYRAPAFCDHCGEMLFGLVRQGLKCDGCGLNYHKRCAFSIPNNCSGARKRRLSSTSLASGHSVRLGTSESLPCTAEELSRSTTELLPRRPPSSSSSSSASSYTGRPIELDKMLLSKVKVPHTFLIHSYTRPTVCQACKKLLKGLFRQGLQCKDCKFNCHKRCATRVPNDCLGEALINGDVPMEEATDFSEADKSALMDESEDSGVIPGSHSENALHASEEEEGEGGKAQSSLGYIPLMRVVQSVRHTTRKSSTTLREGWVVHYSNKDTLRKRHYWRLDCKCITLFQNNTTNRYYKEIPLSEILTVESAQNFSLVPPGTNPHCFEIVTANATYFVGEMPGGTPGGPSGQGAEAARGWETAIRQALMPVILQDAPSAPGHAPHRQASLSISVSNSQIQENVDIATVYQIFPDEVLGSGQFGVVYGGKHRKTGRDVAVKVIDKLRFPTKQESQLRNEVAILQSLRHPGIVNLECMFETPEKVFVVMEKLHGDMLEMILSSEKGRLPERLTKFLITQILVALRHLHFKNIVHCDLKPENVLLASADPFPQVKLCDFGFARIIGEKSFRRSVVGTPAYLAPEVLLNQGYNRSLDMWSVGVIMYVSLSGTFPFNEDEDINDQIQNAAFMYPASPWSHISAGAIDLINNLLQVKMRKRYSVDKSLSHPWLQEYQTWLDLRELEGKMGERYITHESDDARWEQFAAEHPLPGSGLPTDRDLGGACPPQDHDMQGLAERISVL

[8] = target: Mitogen-activated protein kinase kinase kinase 9 (Homo sapiens, UniProt P80192); conditions: dose 100.0 nM
[9] = target: Vascular endothelial growth factor receptor 2 (Homo sapiens, UniProt P35968); conditions: dose 100.0 nM
[10] = target: Tyrosine-protein kinase FRK (Homo sapiens, UniProt P42685); assay: Inhibition of FRK (unknown origin)
[11] = target: Macrophage colony-stimulating factor 1 receptor (Homo sapiens, UniProt P07333); conditions: dose 100.0 nM
[12] = test system: BaF3; assay: Antiproliferative activity against mouse BaF3 cells harboring JAK2V617F mutant measured after 72 hrs by Alamar blue staining based analysis; assay type: functional, cell-based; conditions: BaF3, 72 h
Outline: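 Ba/F3 murine cells expressing JAK2V617F or MPLW515L. Compound stocks in DMSO were diluted into culture medium. After 72 h at 37 °C in 5% CO2, proliferation was quantified with the Alamar Blue assay.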

[13] = target: Casein kinase II subunit alpha (Homo sapiens, UniProt P68400); assay: Inhibition of CSNK2A1 (unknown origin)
[14] = target: Interleukin-1 receptor-associated kinase 4 (Homo sapiens, UniProt Q9NWZ3); assay: Inhibition of IRAK4 (unknown origin)
Sequence of Interleukin-1 receptor-associated kinase 4 (Q9NWZ3 whole entry): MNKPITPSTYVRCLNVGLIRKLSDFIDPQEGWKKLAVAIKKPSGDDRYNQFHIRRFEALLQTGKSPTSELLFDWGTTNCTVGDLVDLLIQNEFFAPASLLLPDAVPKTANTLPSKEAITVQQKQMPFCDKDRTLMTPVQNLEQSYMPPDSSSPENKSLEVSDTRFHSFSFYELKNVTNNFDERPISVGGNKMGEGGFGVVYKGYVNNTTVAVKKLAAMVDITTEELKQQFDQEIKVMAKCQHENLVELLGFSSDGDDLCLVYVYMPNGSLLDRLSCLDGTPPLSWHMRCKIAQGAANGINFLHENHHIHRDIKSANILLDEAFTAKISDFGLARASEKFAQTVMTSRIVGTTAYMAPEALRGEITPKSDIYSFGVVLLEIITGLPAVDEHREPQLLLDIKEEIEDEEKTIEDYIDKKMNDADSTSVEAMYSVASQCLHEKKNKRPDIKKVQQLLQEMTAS

[15] = target: Dual specificity tyrosine-phosphorylation-regulated kinase 1A (Homo sapiens, UniProt Q13627); assay: Inhibition of DYRK1A (unknown origin)
[16] = target: Serine/threonine-protein kinase PLK1 (Homo sapiens, UniProt P53350); assay: Inhibition of PLK1 (unknown origin)
Sequence of Serine/threonine-protein kinase PLK1 (P53350 whole entry): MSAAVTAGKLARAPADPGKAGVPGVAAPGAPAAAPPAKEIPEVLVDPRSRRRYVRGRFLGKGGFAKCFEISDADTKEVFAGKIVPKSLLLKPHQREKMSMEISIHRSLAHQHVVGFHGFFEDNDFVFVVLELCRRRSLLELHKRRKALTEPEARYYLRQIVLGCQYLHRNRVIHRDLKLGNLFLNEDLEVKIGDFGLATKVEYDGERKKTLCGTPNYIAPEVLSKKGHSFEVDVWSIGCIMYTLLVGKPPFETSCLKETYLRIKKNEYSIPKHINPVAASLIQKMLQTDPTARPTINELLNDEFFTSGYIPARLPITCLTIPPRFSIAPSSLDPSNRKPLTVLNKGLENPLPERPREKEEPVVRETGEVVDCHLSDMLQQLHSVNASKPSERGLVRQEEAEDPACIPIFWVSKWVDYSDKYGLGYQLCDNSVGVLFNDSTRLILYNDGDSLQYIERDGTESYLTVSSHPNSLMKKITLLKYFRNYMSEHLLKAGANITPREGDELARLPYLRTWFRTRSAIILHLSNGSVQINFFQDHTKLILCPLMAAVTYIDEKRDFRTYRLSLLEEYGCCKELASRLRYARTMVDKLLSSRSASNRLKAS

[17] = target: Mitogen-activated protein kinase 3 (Homo sapiens, UniProt P27361); assay: Inhibition of MAPK3 (unknown origin)
[18] = target: MAP kinase-activated protein kinase 5 (Homo sapiens, UniProt Q8IW41); assay: Inhibition of MAPKAPK5 (unknown origin)
Sequence of MAP kinase-activated protein kinase 5 (Q8IW41 whole entry): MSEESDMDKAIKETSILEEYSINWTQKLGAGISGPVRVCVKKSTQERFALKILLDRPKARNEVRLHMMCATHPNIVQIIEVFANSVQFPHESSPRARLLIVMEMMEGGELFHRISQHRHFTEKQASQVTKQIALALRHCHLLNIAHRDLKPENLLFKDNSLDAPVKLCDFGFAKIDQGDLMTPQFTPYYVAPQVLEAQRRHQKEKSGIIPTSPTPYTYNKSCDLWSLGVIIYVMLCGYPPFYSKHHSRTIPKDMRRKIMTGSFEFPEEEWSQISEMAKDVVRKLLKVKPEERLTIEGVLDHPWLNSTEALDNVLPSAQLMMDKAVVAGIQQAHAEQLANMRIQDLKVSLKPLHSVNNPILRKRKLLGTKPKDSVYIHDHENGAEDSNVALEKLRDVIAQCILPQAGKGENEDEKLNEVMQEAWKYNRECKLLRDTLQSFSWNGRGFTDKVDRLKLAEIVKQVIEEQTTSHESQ

[19] = target: Ephrin type-B receptor 1 (Homo sapiens, UniProt P54762); assay: Inhibition of EPHB1 (unknown origin)
[20] = target: Beta-adrenergic receptor kinase 1 (Homo sapiens, UniProt P25098); assay: Inhibition of ADRBK1 (unknown origin)
[21] = target: Rhodopsin kinase GRK7 (Homo sapiens, UniProt Q8WTQ7); assay: Inhibition of GRK7 (unknown origin)
[22] = target: Mitogen-activated protein kinase 11 (Homo sapiens, UniProt Q15759); assay: Inhibition of MAPK11 (unknown origin)
[23] = target: T1, Mitogen-activated protein kinase 1; assay: Inhibition of MAPK1 (unknown origin)
[24] = target: Protein kinase C gamma type (Homo sapiens, UniProt P05129); conditions: dose 100.0 nM
[25] = target: G protein-coupled receptor kinase 4 (Homo sapiens, UniProt P32298); assay: Inhibition of GRK4 (unknown origin)
[26] = target: Casein kinase I isoform gamma-1 (Homo sapiens, UniProt Q9HCP0); assay: Inhibition of CSNK1G1 (unknown origin)
Sequence of Casein kinase I isoform gamma-1 (Q9HCP0 whole entry, canonical isoform): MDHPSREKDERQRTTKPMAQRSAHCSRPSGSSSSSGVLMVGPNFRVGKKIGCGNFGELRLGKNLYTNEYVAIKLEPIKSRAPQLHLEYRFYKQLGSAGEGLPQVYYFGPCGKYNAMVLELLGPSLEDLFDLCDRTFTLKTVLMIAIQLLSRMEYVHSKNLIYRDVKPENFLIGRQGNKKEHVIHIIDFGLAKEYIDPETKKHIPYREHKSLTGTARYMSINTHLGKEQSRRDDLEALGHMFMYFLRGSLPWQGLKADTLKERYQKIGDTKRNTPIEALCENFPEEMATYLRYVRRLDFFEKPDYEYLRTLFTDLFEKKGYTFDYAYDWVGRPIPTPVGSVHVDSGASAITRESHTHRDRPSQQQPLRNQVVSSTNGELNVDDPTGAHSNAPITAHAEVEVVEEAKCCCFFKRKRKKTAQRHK

[27] = target: Muscle, skeletal receptor tyrosine-protein kinase (Homo sapiens, UniProt O15146); assay: Inhibition of MUSK (unknown origin)
[28] = target: SRSF protein kinase 3 (Homo sapiens, UniProt Q9UPE1); assay: Inhibition of STK23 (unknown origin)
[29] = target: Muscle, skeletal receptor tyrosine-protein kinase (Homo sapiens) (UniProt O15146); conditions: dose 100.0 nM
[30] = target: Platelet-derived growth factor receptor alpha (Homo sapiens, UniProt P16234); conditions: dose 100.0 nM
[31] = target: Serine/threonine-protein kinase Chk1 (Homo sapiens, UniProt O14757); assay: Inhibition of CHEK1 (unknown origin)
[32] = target: Dual specificity protein kinase CLK1 (Homo sapiens, UniProt P49759); conditions: dose 100.0 nM
[33] = target: Calcium/calmodulin-dependent protein kinase type 1D (Homo sapiens, UniProt Q8IU85); assay: Inhibition of CAMK1 delta (unknown origin)
[34] = target: Activin receptor type-1B (Homo sapiens) (UniProt P36896); conditions: dose 100.0 nM
[35] = target: Tyrosine-protein kinase ITK/TSK (Homo sapiens, UniProt Q08881); assay: Inhibition of ITK (unknown origin)
[36] = target: Serine/threonine-protein kinase D1 (Homo sapiens) (UniProt Q15139); conditions: dose 100.0 nM
Sequence of Serine/threonine-protein kinase D1 (Homo sapiens) (Q15139 whole entry): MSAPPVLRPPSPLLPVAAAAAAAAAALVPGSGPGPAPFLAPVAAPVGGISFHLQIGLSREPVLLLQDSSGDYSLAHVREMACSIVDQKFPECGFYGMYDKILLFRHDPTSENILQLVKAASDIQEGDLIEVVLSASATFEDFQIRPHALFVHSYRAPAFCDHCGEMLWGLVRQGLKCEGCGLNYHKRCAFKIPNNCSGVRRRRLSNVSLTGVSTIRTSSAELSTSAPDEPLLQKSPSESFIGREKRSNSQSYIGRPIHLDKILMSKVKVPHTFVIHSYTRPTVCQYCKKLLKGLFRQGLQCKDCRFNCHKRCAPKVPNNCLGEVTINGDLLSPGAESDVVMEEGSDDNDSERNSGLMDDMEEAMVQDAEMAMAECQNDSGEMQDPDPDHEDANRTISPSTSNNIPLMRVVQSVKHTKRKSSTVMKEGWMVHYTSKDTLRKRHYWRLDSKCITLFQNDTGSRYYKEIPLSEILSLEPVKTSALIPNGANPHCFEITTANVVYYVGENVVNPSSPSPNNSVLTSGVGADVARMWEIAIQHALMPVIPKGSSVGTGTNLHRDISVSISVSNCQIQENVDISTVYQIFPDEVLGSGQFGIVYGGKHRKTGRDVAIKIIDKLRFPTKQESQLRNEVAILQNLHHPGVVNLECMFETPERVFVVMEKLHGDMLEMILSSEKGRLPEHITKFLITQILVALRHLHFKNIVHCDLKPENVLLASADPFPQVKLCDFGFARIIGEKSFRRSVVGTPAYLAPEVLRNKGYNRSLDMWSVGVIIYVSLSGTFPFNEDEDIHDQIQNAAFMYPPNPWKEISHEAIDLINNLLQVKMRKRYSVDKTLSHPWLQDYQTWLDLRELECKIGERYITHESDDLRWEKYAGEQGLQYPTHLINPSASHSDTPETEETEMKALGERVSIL

[37] = target: Homeodomain-interacting protein kinase 1 (Homo sapiens, UniProt Q86Z02); conditions: dose 100.0 nM
[38] = target: Tyrosine-protein kinase SYK (Homo sapiens, UniProt P43405); conditions: dose 100.0 nM
[39] = target: Signal transducer and activator of transcription 3 (Homo sapiens) (UniProt P40763); assay: Inhibition of STAT3 phosphorylation in human HEL cells by Western blot analysis; assay type: cell-based; conditions: dose 0.1-5 µM
[40] = target: Myosin light chain kinase 2, skeletal/cardiac muscle (Homo sapiens, UniProt Q9H1R3); assay: Inhibition of MYLK2 (unknown origin)
[41] = target: Serine/threonine-protein kinase MARK1 (Homo sapiens, UniProt Q9P0L2); conditions: dose 100.0 nM
[42] = target: Serine/threonine-protein kinase Nek2 (Homo sapiens, UniProt P51955); assay: Inhibition of NEK2 (unknown origin)
[43] = target: SRSF protein kinase 1 (Homo sapiens, UniProt Q96SB4); assay: Inhibition of SRPK1 (unknown origin)
[44] = target: Serine/threonine-protein kinase D3 (Homo sapiens) (UniProt O94806); conditions: dose 100.0 nM
Sequence of Serine/threonine-protein kinase D3 (Homo sapiens) (O94806 whole entry): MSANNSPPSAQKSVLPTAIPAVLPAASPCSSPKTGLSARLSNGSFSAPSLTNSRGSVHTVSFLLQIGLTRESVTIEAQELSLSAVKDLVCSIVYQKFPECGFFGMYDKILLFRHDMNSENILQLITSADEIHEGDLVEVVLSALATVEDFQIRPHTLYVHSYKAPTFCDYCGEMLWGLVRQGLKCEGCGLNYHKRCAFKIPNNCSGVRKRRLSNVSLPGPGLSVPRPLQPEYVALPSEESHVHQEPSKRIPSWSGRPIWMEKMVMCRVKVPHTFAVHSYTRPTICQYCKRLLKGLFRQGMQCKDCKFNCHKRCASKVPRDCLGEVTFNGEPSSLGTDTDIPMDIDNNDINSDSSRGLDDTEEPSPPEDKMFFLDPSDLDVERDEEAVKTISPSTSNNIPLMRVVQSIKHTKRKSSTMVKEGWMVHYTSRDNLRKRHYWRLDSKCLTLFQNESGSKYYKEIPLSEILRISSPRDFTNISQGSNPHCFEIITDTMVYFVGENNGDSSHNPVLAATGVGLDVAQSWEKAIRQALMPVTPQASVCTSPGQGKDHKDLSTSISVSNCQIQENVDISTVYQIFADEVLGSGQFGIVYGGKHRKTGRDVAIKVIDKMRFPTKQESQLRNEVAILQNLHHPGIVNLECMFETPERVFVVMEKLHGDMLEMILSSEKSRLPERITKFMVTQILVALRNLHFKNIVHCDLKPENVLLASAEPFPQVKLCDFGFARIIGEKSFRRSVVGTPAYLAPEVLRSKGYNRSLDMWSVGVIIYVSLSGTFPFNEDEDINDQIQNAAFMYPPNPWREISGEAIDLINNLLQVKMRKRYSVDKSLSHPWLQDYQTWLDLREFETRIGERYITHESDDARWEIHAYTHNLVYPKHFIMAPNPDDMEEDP

[45] = target: Inhibitor of nuclear factor kappa-B kinase subunit beta (Homo sapiens, UniProt O14920); assay: Inhibition of IKBKB (unknown origin)
[46] = target: Ribosomal protein S6 kinase alpha-1 (Homo sapiens) (UniProt Q15418); conditions: dose 100.0 nM

N#CCNC(=O)c1ccc(-c2ccnc(Nc3ccc(N4CCOCC4)cc3)n2)cc1 [MOMELOTINIB]
5.82: pIC50 [12]
> 50%: inhibition [36] | inhibition [44]
< 6.00: pIC50 [2] | pIC50 [4] | pIC50 [10] | pIC50 [13] | pIC50 [14] | pIC50 [15] | pIC50 [16] | pIC50 [17] | pIC50 [18] | pIC50 [20] | pIC50 [21] | pIC50 [22] | pIC50 [26] | pIC50 [28] | pIC50 [31] | pIC50 [35] | pIC50 [42] | pIC50 [43]
active: inhibition [39] Dose-Dependent Effect
< 50%: inhibition [1] | inhibition [3] | inhibition [5] | inhibition [6] | inhibition [8] | inhibition [9] | inhibition [11] | inhibition [24] | inhibition [29] | inhibition [30] | inhibition [32] | inhibition [34] | inhibition [37] | inhibition [38] | inhibition [41] | inhibition [46]
> 6.00: pIC50 [7] | pIC50 [19] | pIC50 [23] | pIC50 [25] | pIC50 [27] | pIC50 [33] | pIC50 [40] | pIC50 [45]
